Reference: ChEMBL document CHEMBL1136094, “Novel, potent and selective cyclin D1/CDK4 inhibitors: indolo[6,7-a]pyrrolo[3,4-c]carbazoles” (Bioorg Med Chem Lett, 2003)

Legend:
Parameters in all cases: scale not given: the % may be the effect or the level left
[1] = molecular target: Serine/threonine-protein kinase Chk2 (Homo sapiens) (UniProt O96017); test: Inhibition of Serine/threonine-protein kinase Chk2 at 500 nM
Method in brief: (§1)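 Panel of 39 kinases, each tested at 100 and 500 nM inhibitor. […] Activity is expressed as % of control and is the mean of duplicate assays.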

[2] = molecular target: RAF proto-oncogene serine/threonine-protein kinase (Homo sapiens) (UniProt P04049); test: Inhibition of RAF proto-oncogene serine/threonine-protein kinase at 500 nM; method in brief: as §1
Chain of RAF proto-oncogene serine/threonine-protein kinase (Homo sapiens) (P04049 whole entry): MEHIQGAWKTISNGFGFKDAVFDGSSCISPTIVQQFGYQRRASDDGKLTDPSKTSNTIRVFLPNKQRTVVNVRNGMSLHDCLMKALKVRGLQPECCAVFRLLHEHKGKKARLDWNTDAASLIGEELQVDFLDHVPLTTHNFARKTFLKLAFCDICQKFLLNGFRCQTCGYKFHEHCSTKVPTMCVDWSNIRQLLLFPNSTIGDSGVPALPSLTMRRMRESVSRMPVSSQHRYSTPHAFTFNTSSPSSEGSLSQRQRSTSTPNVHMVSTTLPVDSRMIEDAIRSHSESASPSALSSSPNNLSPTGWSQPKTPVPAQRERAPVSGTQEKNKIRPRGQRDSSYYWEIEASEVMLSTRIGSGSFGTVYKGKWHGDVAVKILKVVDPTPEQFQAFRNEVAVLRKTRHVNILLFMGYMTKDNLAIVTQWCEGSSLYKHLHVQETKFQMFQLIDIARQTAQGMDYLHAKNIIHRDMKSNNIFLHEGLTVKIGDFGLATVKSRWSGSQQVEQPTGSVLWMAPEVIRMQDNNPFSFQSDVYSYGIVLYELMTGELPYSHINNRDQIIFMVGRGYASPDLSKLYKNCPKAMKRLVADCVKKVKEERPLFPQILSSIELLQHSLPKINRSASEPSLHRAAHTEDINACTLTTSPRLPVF

[3] = molecular target: Inhibitor of nuclear factor kappa-B kinase subunit beta (Homo sapiens) (UniProt O14920); test: Inhibition of I-kappa-B-kinase beta at 500 nM
Chain of Inhibitor of nuclear factor kappa-B kinase subunit beta (Homo sapiens) (O14920 whole entry): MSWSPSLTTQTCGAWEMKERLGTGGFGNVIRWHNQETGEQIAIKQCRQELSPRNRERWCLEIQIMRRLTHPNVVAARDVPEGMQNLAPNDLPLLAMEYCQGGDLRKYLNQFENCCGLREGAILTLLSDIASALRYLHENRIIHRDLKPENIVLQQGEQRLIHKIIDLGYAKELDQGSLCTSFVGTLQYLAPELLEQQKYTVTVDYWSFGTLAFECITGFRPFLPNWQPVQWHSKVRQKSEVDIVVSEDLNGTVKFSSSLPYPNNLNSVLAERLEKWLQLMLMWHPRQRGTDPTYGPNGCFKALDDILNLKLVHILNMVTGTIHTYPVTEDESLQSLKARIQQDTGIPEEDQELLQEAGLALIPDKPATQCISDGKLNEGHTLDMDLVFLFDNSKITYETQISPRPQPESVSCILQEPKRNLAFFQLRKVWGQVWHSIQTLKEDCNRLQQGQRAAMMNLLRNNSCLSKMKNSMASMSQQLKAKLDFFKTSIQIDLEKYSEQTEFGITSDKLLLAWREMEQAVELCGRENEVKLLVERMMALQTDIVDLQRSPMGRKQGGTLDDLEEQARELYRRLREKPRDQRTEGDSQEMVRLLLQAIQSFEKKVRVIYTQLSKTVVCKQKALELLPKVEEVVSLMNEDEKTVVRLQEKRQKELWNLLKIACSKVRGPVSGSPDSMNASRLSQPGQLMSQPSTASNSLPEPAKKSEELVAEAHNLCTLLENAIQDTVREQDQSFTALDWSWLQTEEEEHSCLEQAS
Method in brief: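 Panel profiling of isolated kinases with inhibitor at 100 nM and 500 nM. […] Remaining kinase activity is expressed as % of control and is the mean of duplicate assays.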

[4] = molecular target: Proto-oncogene tyrosine-protein kinase Src (Homo sapiens) (UniProt P12931); test: Inhibition of c-Src protein tyrosine kinase at 500 nM; method in brief: as §1
Chain of Proto-oncogene tyrosine-protein kinase Src (Homo sapiens) (P12931 2-536 limits assumed): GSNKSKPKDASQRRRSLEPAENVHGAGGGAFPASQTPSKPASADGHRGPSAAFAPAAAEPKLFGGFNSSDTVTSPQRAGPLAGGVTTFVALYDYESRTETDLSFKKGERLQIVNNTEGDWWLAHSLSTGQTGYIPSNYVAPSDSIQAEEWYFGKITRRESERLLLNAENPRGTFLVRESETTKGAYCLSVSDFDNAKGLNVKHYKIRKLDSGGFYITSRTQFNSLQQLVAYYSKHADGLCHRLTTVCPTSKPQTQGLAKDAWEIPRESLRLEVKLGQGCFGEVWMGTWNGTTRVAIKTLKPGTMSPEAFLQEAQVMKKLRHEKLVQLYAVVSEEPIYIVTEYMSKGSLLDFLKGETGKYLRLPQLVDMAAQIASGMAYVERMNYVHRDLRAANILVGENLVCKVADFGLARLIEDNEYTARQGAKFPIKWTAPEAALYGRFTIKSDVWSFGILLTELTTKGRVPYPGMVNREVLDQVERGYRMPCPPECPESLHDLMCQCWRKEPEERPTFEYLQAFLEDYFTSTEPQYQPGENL

[5] = molecular target: Dual specificity mitogen-activated protein kinase kinase 4 (Homo sapiens) (UniProt P45985); test: Inhibition of mitogen-activated protein kinase kinase 4 at 500 nM; method in brief: as §1
Chain of Dual specificity mitogen-activated protein kinase kinase 4 (Homo sapiens) (P45985 whole entry): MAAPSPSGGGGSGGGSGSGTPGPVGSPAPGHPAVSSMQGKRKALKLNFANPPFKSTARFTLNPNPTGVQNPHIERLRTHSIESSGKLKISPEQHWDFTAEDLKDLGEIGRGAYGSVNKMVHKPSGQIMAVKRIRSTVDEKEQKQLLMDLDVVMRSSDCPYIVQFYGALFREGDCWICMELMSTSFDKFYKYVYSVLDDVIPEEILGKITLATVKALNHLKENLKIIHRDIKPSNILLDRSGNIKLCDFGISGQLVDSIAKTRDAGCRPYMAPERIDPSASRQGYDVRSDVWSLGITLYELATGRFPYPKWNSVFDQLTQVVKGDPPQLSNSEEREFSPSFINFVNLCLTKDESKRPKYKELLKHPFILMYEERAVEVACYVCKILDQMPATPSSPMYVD

Chain of Serine/threonine-protein kinase Chk2 (Homo sapiens) (O96017 whole entry): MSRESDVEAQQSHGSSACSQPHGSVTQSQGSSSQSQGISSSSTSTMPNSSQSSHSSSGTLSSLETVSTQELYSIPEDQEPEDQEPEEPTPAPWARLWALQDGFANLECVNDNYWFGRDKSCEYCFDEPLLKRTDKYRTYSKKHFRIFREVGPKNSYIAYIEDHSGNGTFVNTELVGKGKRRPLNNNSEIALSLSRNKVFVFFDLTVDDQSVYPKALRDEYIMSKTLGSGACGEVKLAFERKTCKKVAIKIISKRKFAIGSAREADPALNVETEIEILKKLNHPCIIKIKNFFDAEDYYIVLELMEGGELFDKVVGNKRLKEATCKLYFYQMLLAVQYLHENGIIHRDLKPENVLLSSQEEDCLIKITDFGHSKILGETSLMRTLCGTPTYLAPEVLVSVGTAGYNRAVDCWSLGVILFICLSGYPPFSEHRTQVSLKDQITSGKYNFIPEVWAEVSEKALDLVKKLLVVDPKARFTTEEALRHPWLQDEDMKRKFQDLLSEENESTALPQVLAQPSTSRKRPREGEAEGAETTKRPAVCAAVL

Cn1ccc2ccc3c4[nH]c5c(CCCN[C@H]6CC[C@H](O)CC6)cccc5c4c4c(c3c21)C(=O)NC4=O
Control [1]: 53%
Control [2]: 107%
Control [3]: 106%
Control [4]: 91%
Control [5]: 84%
